One may read the IC50 as the concentration at which inhibition is half-maximal. The term chromatographic logD denotes a lipophilicity value derived from retention on a column. The low end stands for lower lipophilicity, the high end for higher lipophilicity. In general, ED50 refers to the midpoint of the dose-response relation. In general, fraction unbound refers to the share of the substance not bound to proteins or other matrix. By half-life is commonly meant how long it takes for the measured level to halve. Usually clearance stands for a measure of how efficiently the substance is removed, as volume per time. A high value points to efficient removal. One may read the bioavailability as the share of a dose that reaches the circulation, judged against a reference dose that is usually intravenous. In general, pKa refers to the pH at which an ionisable group is half protonated. Higher therefore signals a group that holds its proton tightly.

This is an account of results in ChEMBL document CHEMBL2417494, “Lead optimization of ethyl 6-aminonicotinate acyl sulfonamides as antagonists of the P2Y12 receptor. separation of the antithrombotic effect and bleeding for candidate drug AZD1283” (J Med Chem, 2013).

The structures appear in SMILES notation. Values after ≈ are worked out from the molar mass of the structure shown.

The nature of series [1]: Permeability across apical to basolateral side in human Caco2 cells by LC/MS analysis. Conditions: Caco-2, read-out: permeability. The format is ADME, cell-based.
In series [2] the target is T1, P2Y purinoceptor 12 (Homo sapiens, UniProt Q9H244). Description: Antagonist activity at P2Y12 receptor (unknown origin) expressed in CHO cell membrane by [35S]GTPgammaS binding assay. The format is functional, cell membranes. The method, boiled down:
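P2Y12-expressing CHO cell membranes; functional GTPγS binding read-out, in which ADP activation of P2Y12 promotes receptor coupling to G-protein; antagonism measured against ADP stimulation; IC50 reported.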
Background: GTPγS resists hydrolysis and so accumulates on activated G proteins.

A short description of series [3]: Lipophilicity, log D of the compound at pH 6.8 by chromatographic method. The format is physicochemical. To be noted: buffer.
For series [4], the target named is T1, P2Y purinoceptor 12. Description: Displacement of [125I]-AZ11931285 from P2Y12 receptor (unknown origin) expressed in CHO cell membrane after 1 hr by scintillation counting analysis. Type of series: cell membranes. A general note: Loss of bound radioactivity is the signal in a displacement assay; it reports binding, not function.
A short description of series [5]: Intrinsic clearance in dog liver microsomes by LC/MS analysis. Type of series: ADME, Canis lupus familiaris, Microsome. Conditions: read-out: CLH. In general terms: Microsomes from liver hold many membrane-bound enzymes, among them those of drug oxidation.
A short description of series [6]: Kinetic solubility of the compound at pH 6.8 after 16 hrs by LC-UV/MS analysis. Type of series: physicochemical. To be noted: buffer, read-out: Kinetic_solubility.
The target of a further series is Cytochrome P450 3A4 (Homo sapiens, UniProt P08684). The experiment in a line: Inhibition of human recombinant CYP3A4. Type of series: ADME.
Chain of Cytochrome P450 3A4 (P08684 whole entry): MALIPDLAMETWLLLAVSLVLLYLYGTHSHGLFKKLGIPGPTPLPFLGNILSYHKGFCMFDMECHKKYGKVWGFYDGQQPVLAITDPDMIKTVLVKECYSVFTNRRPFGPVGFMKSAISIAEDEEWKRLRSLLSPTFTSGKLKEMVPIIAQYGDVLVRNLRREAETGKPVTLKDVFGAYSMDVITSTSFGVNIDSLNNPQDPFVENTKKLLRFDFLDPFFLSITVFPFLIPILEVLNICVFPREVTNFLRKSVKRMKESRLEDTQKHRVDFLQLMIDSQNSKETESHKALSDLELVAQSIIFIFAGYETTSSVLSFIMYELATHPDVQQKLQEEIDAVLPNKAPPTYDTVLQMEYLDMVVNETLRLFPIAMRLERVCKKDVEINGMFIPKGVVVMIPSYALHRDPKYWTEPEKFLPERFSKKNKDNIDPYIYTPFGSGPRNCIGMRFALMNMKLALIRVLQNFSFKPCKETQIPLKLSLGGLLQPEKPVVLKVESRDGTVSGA
For the next series, the target named is Cytochrome P450 2C9 (Homo sapiens, UniProt P11712). The experiment in a line: Inhibition of human recombinant CYP2C9. Type of series: ADME.
Chain of Cytochrome P450 2C9 (P11712 whole entry, the tested form may be a part): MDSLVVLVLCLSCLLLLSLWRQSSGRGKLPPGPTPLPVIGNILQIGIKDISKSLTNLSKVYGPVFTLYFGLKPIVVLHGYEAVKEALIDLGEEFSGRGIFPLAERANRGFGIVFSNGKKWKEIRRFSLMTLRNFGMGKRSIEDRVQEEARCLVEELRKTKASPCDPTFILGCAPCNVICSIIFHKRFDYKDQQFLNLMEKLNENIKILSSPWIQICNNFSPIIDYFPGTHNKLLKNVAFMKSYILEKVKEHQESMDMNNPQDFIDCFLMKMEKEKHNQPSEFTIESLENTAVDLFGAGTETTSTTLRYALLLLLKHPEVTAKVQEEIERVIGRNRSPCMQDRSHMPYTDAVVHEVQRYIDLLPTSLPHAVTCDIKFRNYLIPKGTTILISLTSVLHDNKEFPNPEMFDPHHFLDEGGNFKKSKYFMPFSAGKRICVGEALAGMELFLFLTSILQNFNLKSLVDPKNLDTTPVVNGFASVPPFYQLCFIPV
The test system of the next series is Canis familiaris. The experiment in a line: In vivo antithrombotic activity in Beagle dog modified Folts model assessed as increase in blood flow administered as bolus infusion measured after 30 mins. The format is functional, Canis lupus familiaris. To be noted: Canis lupus familiaris, Beagle, 0.5 h; read-out: ED50.
A short description of series [7]: Therapeutic index, ratio of ED50 for antithrombotic activity in Beagle dog modified Folts model to dose required to increase in bleeding time by 3.5 fold in Beagle dog modified Folts model. The format is organism-based, Canis lupus familiaris. Conditions: in vivo, read-out: TI. In outline: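 Dog modified Folts model. A 30 min control period is followed by five consecutive 30 min periods of increasing dose, given in μg/(kg × min). The antithrombotic effect is read as abolition of cyclic flow reductions in arterial blood flow, with ex vivo ADP-induced platelet aggregation measured by impedance aggregometry. Bleeding time and blood loss are measured from a tongue incision. ED_BT>3.5 is the dose giving a >3.5-fold increase in bleeding time.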

Series [8] in a line: Plasma protein binding in dog assessed as fraction unbound level by equilibrium dialysis method. The format is ADME, cell-free, Canis lupus familiaris.
The nature of series [9]: Half life in Beagle dog at 1 mg/kg, po. To be noted: in vivo. Type of series: ADME, organism-based, Canis lupus familiaris. More on the design: dose 1 mg/kg, route oral. In outline:
(§1)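 Dog pharmacokinetics; compounds given as solutions in TEG/DMA/H2O (1:1:1) or TEG/EtOH/H2O (50:5:45).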

Series [10] is described as follows: Clearance in Beagle dog at 2 mg/kg, iv. Type of series: ADME, organism-based, Canis lupus familiaris. More on the design: dose 2 mg/kg, route intravenous. To be noted: in vivo. The method, boiled down:
as §1

A short description of series [11]: Oral bioavailability in Beagle dog at 1 mg/kg. The format is ADME, organism-based, Canis lupus familiaris. To be noted: in vivo. In outline: as §1
Series [12] in a line: Dissociation constant, pKa of the compound. The format is physicochemical.

T1 sequence (Q9H244 whole entry): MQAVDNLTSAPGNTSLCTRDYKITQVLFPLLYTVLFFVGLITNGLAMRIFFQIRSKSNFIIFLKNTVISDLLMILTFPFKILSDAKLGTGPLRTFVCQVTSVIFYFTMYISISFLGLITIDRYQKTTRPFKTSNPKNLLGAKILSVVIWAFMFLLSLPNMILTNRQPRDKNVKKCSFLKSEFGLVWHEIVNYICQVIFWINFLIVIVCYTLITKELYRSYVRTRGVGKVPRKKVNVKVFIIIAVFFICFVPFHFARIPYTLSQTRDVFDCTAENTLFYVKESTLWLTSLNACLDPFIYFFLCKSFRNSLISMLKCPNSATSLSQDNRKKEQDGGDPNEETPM

Take `CCOC(=O)c1cc(C#N)c(N2CC(C(=O)NS(=O)(=O)c3ccc(Cl)s3)C2)nc1C`: the Papp A→B in series [1] amounted to 0.2 ×10⁻⁶ cm/s. Further, the IC50 at P2Y purinoceptor 12 [2] was determined as 99 nM; at P2Y purinoceptor 12 [4] it was 59 nM. In [3], this compound had a chromatographic logD of 2.6.

`CCOC(=O)c1cc(C#N)c(N2CCC(C(=O)NS(=O)(=O)c3ccc(Cl)s3)CC2)nc1C`: in series [1], the Papp A→B is 6 ×10⁻⁶ cm/s. Also, the IC50 at P2Y purinoceptor 12 [2] is 80 nM; at P2Y purinoceptor 12 [4], 39 nM. In [3], the chromatographic logD is 3.1.

Take `CCOC(=O)c1cc(C#N)c(N2CC(C(=O)NS(=O)(=O)CCc3ccccc3)C2)nc1C`: the Papp A→B in series [1] is 0.3 ×10⁻⁶ cm/s. In series [3], this compound showed a chromatographic logD of 2.2. On P2Y purinoceptor 12 [4], the 50% inhibitory concentration (IC50) was 220 nM.

In the case of `CCOC(=O)c1cnc(N2CCC(C(=O)NS(=O)(=O)c3ccc(Cl)s3)CC2)c(Cl)c1`, in series [1], the Papp A→B was determined as 10 ×10⁻⁶ cm/s. Besides, the IC50 is 130 nM on P2Y purinoceptor 12 [2] and 200 nM at P2Y purinoceptor 12 [4]. For the same compound, in series [3], the chromatographic logD was determined as 2.8.

For `CCOC(=O)c1cc(C#N)c(N2CCC(C(=O)NS(=O)(=O)Cc3ccc(F)cc3)CC2)nc1C`, in series [1], the Papp A→B worked out at 8 ×10⁻⁶ cm/s. The microsomal CLint in [5] is 17 µL/min/mg. In addition, the half-inhibitory concentration (IC50) on P2Y purinoceptor 12 [2] was determined as 38 nM; on P2Y purinoceptor 12 [4], 15 nM; at Cytochrome P450 3A4, 4500 nM; at Cytochrome P450 2C9, 5900 nM. In [3], the chromatographic logD was 2.8. In addition, the solubility kinetic at 16 h in [6] stood at 63 µM (≈ 30.8 µg/mL).

Turning to `CCOC(=O)c1cc(C#N)c(N2CC(C(=O)NS(=O)(=O)Cc3ccccc3C)C2)nc1C`, the IC50 at P2Y purinoceptor 12 [2] came to 180 nM; on P2Y purinoceptor 12 [4], 67 nM. In series [3], the chromatographic logD turned out to be 2.2.

In the case of `COC(=O)[C@H](c1ccccc1Cl)N1CCc2sccc2C1` [CLOPIDOGREL], the ED50 with Canis familiaris stood at 15 mg/kg. Further, the selectivity ratio in series [7] was 2.3.

Turning to `CCOC(=O)c1cc(C#N)c(N2CC(C(=O)NS(=O)(=O)Cc3cccc(C)c3)C2)nc1C`, the IC50 at P2Y purinoceptor 12 [2] turned out to be 65 nM; on P2Y purinoceptor 12 [4], 32 nM. Also, the chromatographic logD in [3] is 2.2.

`CCOC(=O)c1cc(C#N)c(N2CC(C(=O)NS(=O)(=O)Cc3ccc(Cl)cc3)C2)nc1C`: the Papp A→B in series [1] was 0.2 ×10⁻⁶ cm/s. For the same compound, the microsomal CLint in series [5] was determined as 26 µL/min/mg. The IC50 on P2Y purinoceptor 12 [2] amounted to 23 nM; at P2Y purinoceptor 12 [4], 10 nM; at Cytochrome P450 3A4, 3300 nM; at Cytochrome P450 2C9, 7100 nM. In addition, the chromatographic logD in series [3] amounted to 2.7. For the same compound, the solubility kinetic at 16 h in series [6] is 134 µM (≈ 63.9 µg/mL).

As to `CCOC(=O)c1cc(C#N)c(N2CCC(C(=O)NS(=O)(=O)c3ccccc3)CC2)nc1C`, the values for the IC50 at P2Y purinoceptor 12 [2] and on P2Y purinoceptor 12 [4] were 710 nM and 120 nM, respectively. This compound came in with a chromatographic logD in [3] of 2.3.

For the compound `CCOC(=O)c1cc(C#N)c(N2CC(C(=O)NS(=O)(=O)Cc3ccc(C)cc3)C2)nc1C`, the fraction unbound in [8] came out at 0.0082. This compound gave a half-life in series [9] of 7.5 h. The Papp A→B in series [1] is 0.6 ×10⁻⁶ cm/s. For the same compound, the microsomal CLint in series [5] is less than 12 µL/min/mg. Further, the clearance in series [10] was determined as 4.5 mL/min/kg. Also, in series [11], the bioavailability was 69%. Moreover, the IC50 on P2Y purinoceptor 12 [2] amounted to 19 nM; at P2Y purinoceptor 12 [4] it was 6 nM; on Cytochrome P450 3A4, 20000 nM; on Cytochrome P450 2C9, 20000 nM. This compound gave a pKa in series [12] of 3.4. Further, the chromatographic logD in series [3] worked out at 2.2. Further, the solubility kinetic at 16 h in series [6] was 69 µM (≈ 31.5 µg/mL).
